Data on one molecule can be found in ChEMBL document CHEMBL1811845, “Modulation of GABAA-receptors by honokiol and derivatives: subtype selectivity and structure-activity relationship” (J Med Chem, 2011).

The target in assay [1] is Gamma-aminobutyric acid receptor subunit alpha-3/ beta-2 (Homo sapiens) (UniProt P47870+P34903). Briefly: Modulation of GABA Aalpha3beta2 receptor expressed in Xenopus laevis oocytes assessed as potentiation of GABA-induced chloride current at holding potential -70 mV by two-microelectrode voltage clamp technique relative to GABA. The conditions noted are these: Oocyte. In kind it is cell-based. An outline of the steps: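 Oocytes were injected with α1, α2, α3 or α5 plus β2 cRNA at a 1:1 ratio and stored at 18 °C in ND96, pH 7.4. Enhancement was (I(GABA+compound)/IGABA)−1, and concentration-response data were Hill-fitted for EC50 and nH. Matched DMSO was ≤0.3%.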

In assay [2] the target is GABA-A receptor; GABA-A site (alpha1/beta2 interface) (Homo sapiens) (UniProt P14867+P47870). Briefly: Modulation of GABA Aalpha1beta2 receptor expressed in Xenopus laevis oocytes assessed as potentiation of GABA-induced chloride current at holding potential -70 mV at 30 uM by two-microelectrode voltage clamp technique relative to GABA. It is filed as cell-based. The note with it: Oocyte. In short, it runs like this:
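Single-concentration screen at 30 μM on α1β2 receptors (cRNA 1:1) in Xenopus oocytes. Enhancement was (I(GABA+compound)/IGABA)−1. DMSO was matched in control and test solutions, maximum 0.3% in the bath.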

Assay [3] can be described thus: Modulation of GABA alpha1beta2gamma2s receptor expressed in Xenopus laevis oocytes assessed as potentiation of GABA-induced chloride current at holding potential -70 mV by two-microelectrode voltage clamp technique. In kind it is cell-based. The note with it: Oocyte. An outline of the steps: (§1)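 Oocytes were injected with α1, β2 and γ2s cRNAs mixed 1:1:10 and stored at 18 °C in ND96 (pH 7.4). GABA was applied at a concentration giving 3–7% of maximal current, determined for each oocyte. Enhancement was taken as (I(GABA+compound)/IGABA) − 1. Concentration–response data were fitted to a Hill equation. Control solutions carried equal DMSO, at most 0.3%.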

Assay [4] concerns Oocyte. Briefly: Modulation of GABA alpha1beta2gamma2s receptor expressed in Xenopus laevis oocytes assessed as potentiation of GABA-induced chloride current at holding potential -70 mV at 10 uM by two-microelectrode voltage clamp technique in presence of 1 uM of flumazenil relative to GABA. It is filed as cell-based.
Assay [5] deals with GABA-A receptor alpha-1/beta-3 (Homo sapiens) (UniProt P14867+P28472). Briefly: Modulation of GABA Aalpha1beta3 receptor expressed in Xenopus laevis oocytes assessed as potentiation of GABA-induced chloride current at holding potential -70 mV by two-microelectrode voltage clamp technique relative to GABA. It is filed as cell-based. The note with it: Oocyte. In short, it runs like this: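 α1β3 receptors were expressed in defolliculated stage V–VI Xenopus oocytes and kept at 18 °C in ND96, pH 7.4. Potentiation was computed as (I(GABA+compound)/IGABA)−1, and EC50 and Hill coefficient came from nonlinear fits. Matched DMSO was ≤0.3%.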

Assay [6] addresses T1, Gamma-aminobutyric acid receptor subunit alpha-2/beta-2 (Homo sapiens, UniProt P47869+P47870).
T1 sequence (P47870 whole entry): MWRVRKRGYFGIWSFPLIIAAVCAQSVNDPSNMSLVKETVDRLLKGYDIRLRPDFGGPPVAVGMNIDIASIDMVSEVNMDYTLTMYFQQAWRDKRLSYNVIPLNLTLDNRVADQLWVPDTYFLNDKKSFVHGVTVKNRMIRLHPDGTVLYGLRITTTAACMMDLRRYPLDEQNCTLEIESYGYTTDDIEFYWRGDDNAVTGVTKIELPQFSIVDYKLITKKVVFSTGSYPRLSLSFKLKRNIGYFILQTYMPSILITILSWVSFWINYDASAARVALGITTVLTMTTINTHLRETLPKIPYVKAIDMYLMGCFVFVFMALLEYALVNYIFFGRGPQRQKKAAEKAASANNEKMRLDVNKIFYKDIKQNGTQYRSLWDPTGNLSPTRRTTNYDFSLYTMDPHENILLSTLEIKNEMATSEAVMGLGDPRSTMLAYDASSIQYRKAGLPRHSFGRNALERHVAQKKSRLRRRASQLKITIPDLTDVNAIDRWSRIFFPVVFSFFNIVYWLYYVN
T1 sequence (P47869 whole entry): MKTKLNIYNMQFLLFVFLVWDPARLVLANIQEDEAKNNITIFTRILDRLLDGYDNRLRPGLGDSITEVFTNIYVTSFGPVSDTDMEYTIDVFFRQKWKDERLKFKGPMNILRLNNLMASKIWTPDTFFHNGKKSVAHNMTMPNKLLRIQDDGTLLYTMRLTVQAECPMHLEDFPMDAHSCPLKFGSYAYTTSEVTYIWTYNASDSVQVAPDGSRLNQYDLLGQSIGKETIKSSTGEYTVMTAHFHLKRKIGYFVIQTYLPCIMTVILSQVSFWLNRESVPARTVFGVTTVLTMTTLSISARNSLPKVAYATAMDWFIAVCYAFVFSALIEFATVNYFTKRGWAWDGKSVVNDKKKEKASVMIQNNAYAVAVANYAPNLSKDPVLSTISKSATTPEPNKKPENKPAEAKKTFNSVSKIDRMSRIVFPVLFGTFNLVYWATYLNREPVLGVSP
Briefly: Modulation of GABA Aalpha2beta2 receptor expressed in Xenopus laevis oocytes assessed as potentiation of GABA-induced chloride current at holding potential -70 mV by two-microelectrode voltage clamp technique. It is filed as cell-based, Oocyte. In short, it runs like this:
(§2)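 Stage V–VI Xenopus oocytes, defolliculated with 2 mg/mL collagenase, injected with α(1, 2, 3 or 5) and β2 cRNAs mixed 1:1, then kept at 18 °C in ND96 (pH 7.4). Enhancement = I(GABA+compound)/IGABA − 1. Curves were Hill-fitted for EC50. Bath DMSO was at most 0.3%, matched in controls.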

The target of assay [7] is T2, GABA-A receptor; GABA-A site (alpha1/beta2 interface) (Homo sapiens, UniProt P14867+P47870).
T2 sequence (P14867 whole entry): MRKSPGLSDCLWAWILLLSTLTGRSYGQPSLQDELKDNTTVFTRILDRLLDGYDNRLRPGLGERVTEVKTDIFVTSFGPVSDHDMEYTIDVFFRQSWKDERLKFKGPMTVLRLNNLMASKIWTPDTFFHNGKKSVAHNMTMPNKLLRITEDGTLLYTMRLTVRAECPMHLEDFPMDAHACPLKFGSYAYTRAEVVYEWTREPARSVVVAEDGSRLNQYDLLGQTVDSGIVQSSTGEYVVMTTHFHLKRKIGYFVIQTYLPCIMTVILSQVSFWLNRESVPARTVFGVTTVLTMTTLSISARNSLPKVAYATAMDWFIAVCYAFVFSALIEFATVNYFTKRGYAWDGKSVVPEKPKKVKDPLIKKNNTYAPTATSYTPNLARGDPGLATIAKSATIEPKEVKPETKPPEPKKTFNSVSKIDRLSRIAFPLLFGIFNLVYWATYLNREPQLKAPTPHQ
T2 sequence (P47870 whole entry): T1 sequence (P47870 whole entry)
The experiment in a line: Modulation of GABA Aalpha1beta2 receptor expressed in Xenopus laevis oocytes assessed as potentiation of GABA-induced chloride current at holding potential -70 mV by two-microelectrode voltage clamp technique. It is filed as cell-based, Oocyte. An outline of the steps: as §2

For assay [8], the system named is Oocyte. The experiment in a line: Modulation of GABA alpha1beta2gamma2s receptor expressed in Xenopus laevis oocytes assessed as potentiation of GABA-induced chloride current at holding potential -70 mV by two-microelectrode voltage clamp technique relative to GABA. It is filed as cell-based. In short, it runs like this: as §1

By EC50 is commonly meant the concentration at which the effect is half-maximal. On to `C=CCc1ccc(O)c(-c2ccc(O)c(CC=C)c2)c1` [HONOKIOL], for which the Smax was determined as 2390% in assay [1], 878% in assay [5] and 1320% in the assay on Oocyte [8]. The Activity was determined as 376% in assay [2] and 116% in the assay on Oocyte [4]. Besides, the EC50 in assay [3] is 36.2 µM; in assay [6], 46.4 µM; in assay [7], 39.3 µM.
